The source of these data is ChEMBL document CHEMBL4033636, “Identification of selective inhibitors of sphingosine kinases 1 and 2 through a structure-activity relationship study of 4-epi-jaspine B” (Bioorg Med Chem, 2017).

In test [1] the target is T1, Sphingosine kinase 2 (Homo sapiens, UniProt Q9NRA0).
T1 sequence (Q9NRA0 whole entry): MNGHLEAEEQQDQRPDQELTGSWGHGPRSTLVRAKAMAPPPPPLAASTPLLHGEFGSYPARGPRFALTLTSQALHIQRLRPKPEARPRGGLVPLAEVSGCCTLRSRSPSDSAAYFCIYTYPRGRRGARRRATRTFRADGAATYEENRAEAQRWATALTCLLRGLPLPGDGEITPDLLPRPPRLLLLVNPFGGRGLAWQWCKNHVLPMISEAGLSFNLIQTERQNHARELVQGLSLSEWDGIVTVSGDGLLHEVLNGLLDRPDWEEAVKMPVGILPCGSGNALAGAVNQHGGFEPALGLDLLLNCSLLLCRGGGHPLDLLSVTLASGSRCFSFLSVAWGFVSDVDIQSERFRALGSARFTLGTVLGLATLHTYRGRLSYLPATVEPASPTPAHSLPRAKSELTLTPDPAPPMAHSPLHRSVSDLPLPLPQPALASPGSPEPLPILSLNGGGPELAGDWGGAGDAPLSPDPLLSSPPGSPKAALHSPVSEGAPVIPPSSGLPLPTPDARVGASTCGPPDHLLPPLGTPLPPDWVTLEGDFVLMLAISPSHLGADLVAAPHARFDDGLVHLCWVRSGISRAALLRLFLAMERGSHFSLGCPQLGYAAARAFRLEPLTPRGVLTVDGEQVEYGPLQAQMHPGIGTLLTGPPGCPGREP
Put plainly: Inhibition of recombinant human SphK2 using NBD-sphingosine as substrate after 2 hrs in presence of ATP by HPLC method.

Test [2] addresses T2, Sphingosine kinase 1 (Homo sapiens, UniProt Q9NYA1). Put plainly: Inhibition of recombinant human SphK1 using NBD-sphingosine as substrate after 2 hrs in presence of ATP by HPLC method.
Test [3] addresses T2, Sphingosine kinase 1. Put plainly: Inhibition of recombinant N-terminal GST-tagged human SphK1 (1 to 384 residues) expressed in baculovirus expression system using sphingosine as substrate after 1 hr in presence of ATP by off-chip mobility shift assay. The method, boiled down:
(§1)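 GST-fusion kinases purified on glutathione sepharose. Compounds in DMSO diluted fourfold into 20 mM HEPES pH 7.5, 0.01% Triton X-100, 2 mM DTT. Reaction: 1 µM sphingosine, 5 mM MgCl2, ATP 25 µM (SphK1) or 600 µM (SphK2), room temperature 1 h, n = 2. Read-out: P/(P+S) from electrophoretic peak heights. […] IC50 fitted.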

In test [4] the target is T1, Sphingosine kinase 2. Put plainly: Inhibition of recombinant N-terminal GST-tagged human SphK2 (1 to 618 residues) expressed in baculovirus expression system using sphingosine as substrate after 1 hr in presence of ATP by off-chip mobility shift assay. The method, boiled down: as §1
Test [5] addresses T2, Sphingosine kinase 1. Put plainly: Inhibition of human SphK1 using sphingosine as substrate after 15 to 20 mins in presence of [gamma-32P]ATP by Cerenkov counting method.
Test [6] has as its target T1, Sphingosine kinase 2. Put plainly: Inhibition of human SphK2 using sphingosine as substrate after 15 to 20 mins in presence of [gamma-32P]ATP by Cerenkov counting method.
Test [7] addresses T2, Sphingosine kinase 1. Put plainly: Inhibition of human SphK1 using sphingosine as substrate in presence of [gamma-32P]ATP.
Test [8] deals with T2, Sphingosine kinase 1. Put plainly: Inhibition of recombinant human SphK1 expressed in baculovirus infected sf9 cells using D-erythro-sphingosine as substrate in presence of [gamma-33P]ATP by scintillation counting method.
Test [9] addresses T3, Sphingosine kinase 2 (Mus musculus, UniProt Q9JIA7).
T3 sequence (Q9JIA7 whole entry): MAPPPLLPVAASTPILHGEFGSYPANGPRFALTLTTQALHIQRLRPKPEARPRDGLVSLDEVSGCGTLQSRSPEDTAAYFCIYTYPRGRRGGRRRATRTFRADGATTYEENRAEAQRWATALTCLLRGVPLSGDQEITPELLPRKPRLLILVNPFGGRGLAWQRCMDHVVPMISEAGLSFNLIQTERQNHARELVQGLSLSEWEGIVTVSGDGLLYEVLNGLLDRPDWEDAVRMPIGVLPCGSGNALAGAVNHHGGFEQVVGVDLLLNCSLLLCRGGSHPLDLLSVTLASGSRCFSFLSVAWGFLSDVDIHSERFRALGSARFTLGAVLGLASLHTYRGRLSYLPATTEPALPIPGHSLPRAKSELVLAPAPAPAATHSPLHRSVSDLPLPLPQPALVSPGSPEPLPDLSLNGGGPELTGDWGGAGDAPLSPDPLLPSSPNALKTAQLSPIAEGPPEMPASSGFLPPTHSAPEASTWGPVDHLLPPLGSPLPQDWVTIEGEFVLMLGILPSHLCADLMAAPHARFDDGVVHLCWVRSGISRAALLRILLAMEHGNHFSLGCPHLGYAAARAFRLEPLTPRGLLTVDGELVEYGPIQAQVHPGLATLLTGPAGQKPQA
Put plainly: Inhibition of recombinant mouse SphK2 expressed in baculovirus infected sf9 cells using D-erythro-sphingosine as substrate in presence of [gamma-33P]ATP by scintillation counting method.

Molecules are shown by their SMILES. pIC50, pKi: −log10 of the molar value. Where only a bound is given, the exact number is not on record here.

T2 sequence (Q9NYA1 whole entry, the tested form may be a part): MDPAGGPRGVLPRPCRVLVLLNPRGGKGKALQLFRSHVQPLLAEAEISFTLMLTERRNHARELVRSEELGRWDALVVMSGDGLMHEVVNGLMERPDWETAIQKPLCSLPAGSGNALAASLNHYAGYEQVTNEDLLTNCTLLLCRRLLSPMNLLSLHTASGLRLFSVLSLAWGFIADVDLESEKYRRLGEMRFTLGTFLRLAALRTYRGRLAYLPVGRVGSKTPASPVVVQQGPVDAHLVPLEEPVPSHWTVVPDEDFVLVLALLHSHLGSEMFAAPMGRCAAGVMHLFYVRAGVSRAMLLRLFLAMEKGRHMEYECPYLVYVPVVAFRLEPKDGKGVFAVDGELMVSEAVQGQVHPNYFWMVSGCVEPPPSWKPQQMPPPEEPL

With `CC(=O)N(C1=C(Cl)C(=O)c2ccccc2C1=O)C1CCCCC1`, the pIC50 at Sphingosine kinase 2 [1] is under 4.00; on Sphingosine kinase 1 [2], 5.70. Take `CCCCCCCCCCCCCC[C@@H]1OC[C@@H](N)[C@@H]1O`: the pIC50 on Sphingosine kinase 1 [3] was 5.96 to 6.09; at Sphingosine kinase 2 [4], 6.13 to 6.22. For `CCCCCCCCc1ccc(CC[C@@](N)(CO)COC)cc1`, the negative-log IC50 (pIC50) was under 4.30 on Sphingosine kinase 1 [5] and 4.57 at Sphingosine kinase 2 [6].

As to `CCCCOc1ccc(CC/C=C2\SC(=O)N(CCN)C2=O)cc1`, the pIC50 at Sphingosine kinase 1 [7] was under 5.00. In the case of `CCCCCCCCCCCCc1ccc(-c2noc(C3(C(=N)N)CC3)n2)cc1`, the pKi on Sphingosine kinase 1 [8] is 7.40; at Sphingosine kinase 2 [9] it was 4.85. In the case of `CCCCCCCCCCCCc1ccc(CC[C@@H]2OC[C@@H](N)[C@@H]2O)cc1`, the negative-log IC50 (pIC50) at Sphingosine kinase 1 [3] is 6.06; on Sphingosine kinase 2 [4] it was 4.68.

For `CCCCCCCCc1cccc(CC[C@@H]2OC[C@@H](N)[C@@H]2O)c1`, the pIC50 at Sphingosine kinase 1 [3] was 4.80; at Sphingosine kinase 2 [4], 5.68. As to `CC(C)COCCCCCCCCCCC[C@@H]1OC[C@@H](N)[C@@H]1O`, the results for the pIC50 at Sphingosine kinase 1 [3] and on Sphingosine kinase 2 [4] were 6.15 and 6.08, respectively. The corresponding values for `CCCCCCc1ccc(CC[C@@H]2OC[C@@H](N)[C@@H]2O)cc1` are under 4.52 and 5.08. As to `N[C@@H]1CO[C@@H](CCCCCCCCCCOCC2CCCCC2)[C@H]1O`, the pIC50 at Sphingosine kinase 1 [3] was 6.66; on Sphingosine kinase 2 [4], 6.62. The corresponding values for `N[C@@H]1CO[C@@H](CCCCCCCCCCCOCC2CCCCC2)[C@H]1O` are 6.42 and 6.11. The corresponding values for `CCCCCCCCCOCCCC[C@@H]1OC[C@@H](N)[C@@H]1O` are under 4.52 and under 4.52. Taken in the same sequence, the figures for `CCCCCCCc1cccc(CC[C@@H]2OC[C@@H](N)[C@@H]2O)c1` were under 4.52 and 5.66.

Turning to `CCCCCCCCCCCCCC[C@@H]1OC[C@@H](NC(=N)N)[C@@H]1O`, the values for the pIC50 at Sphingosine kinase 1 [3] and at Sphingosine kinase 2 [4] were 5.96 and 5.72, respectively. The corresponding values for `CCCCCCCCCCc1ccc(CC[C@@H]2OC[C@@H](N)[C@@H]2O)cc1` are 6.38 and 6.17. The corresponding values for `CCCCCCCCCCCCCC[C@@H]1OC[C@@H](NC(C)=O)[C@@H]1O` are under 4.52 and under 4.52.

As for `CCCCCCCCCCCCCCc1ccc(CC[C@@H]2OC[C@@H](N)[C@@H]2O)cc1`, the negative-log IC50 (pIC50) on Sphingosine kinase 1 [3] and on Sphingosine kinase 2 [4] was under 4.52 throughout. `CCCCCCCCCc1cccc(CC[C@@H]2OC[C@@H](N)[C@@H]2O)c1`: the negative logarithm of the IC50 (pIC50) on Sphingosine kinase 1 [3] was 4.92; on Sphingosine kinase 2 [4], 5.77. The corresponding values for `N[C@@H]1CO[C@@H](CCCCCCCCOCC2CCCCC2)[C@H]1O` are 5.55 and 5.89. With `CCCCCCCCCCCCCC[C@@H]1OC[C@@H](NC(C)=N)[C@@H]1O`, the negative logarithm of the IC50 (pIC50) is 5.51 at Sphingosine kinase 1 [3] and 5.03 on Sphingosine kinase 2 [4]. Turning to `CCCCCCCCc1ccc(CC[C@@H]2OC[C@@H](N)[C@@H]2O)cc1`, the pIC50 on Sphingosine kinase 1 [3] was 5.85; at Sphingosine kinase 2 [4] it was 6.25.

With `N[C@@H]1CO[C@@H](CCCCCCCCCOCC2CCCCC2)[C@H]1O`, the pIC50 at Sphingosine kinase 1 [3] is 6.17; at Sphingosine kinase 2 [4] it was 6.34. The corresponding values for `CCCCCCCOCCCCCC[C@@H]1OC[C@@H](N)[C@@H]1O` are 5.02 and 5.41.

Turning to `CCCCCCCCc1ccccc1CC[C@@H]1OC[C@@H](N)[C@@H]1O`, the pIC50 at Sphingosine kinase 1 [3] and on Sphingosine kinase 2 [4] was under 4.52 each time.

Take `CCCCCCCCCCCCCC[C@@H]1OC[C@@H](N)[C@@H]1OC`: the pIC50 was 5.40 at Sphingosine kinase 1 [3] and under 4.52 at Sphingosine kinase 2 [4].

Turning to `O=C(NCc1ccncc1)C12CC3CC(C1)CC(c1ccc(Cl)cc1)(C3)C2` [ABC-294640], the negative-log IC50 (pIC50) is 4.22 on Sphingosine kinase 2 [1] and under 4.00 on Sphingosine kinase 1 [2].
